Assays:
Rattus norvegicus [1] = assay: Antiinflammatory activity against carrageenan-induced hind paw oedema in Charles foster rat assessed as inhibition of paw oedema at 50 mg/kg, po after 1 hr; type: functional; design: scale not given: the % may be the effect or the level left
In short: (§1)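 Charles-Foster albino rats of either sex, no pregnant females, 70–95 days old, 100–150 g. Oral dose of 25, 50 or 100 mg/kg given 1 h before carrageenan. Carrageenan was a fresh 1% suspension in 0.9% saline, 0.05 mL under the plantar aponeurosis of the right hind paw. Paw volume measured by plethysmometer before and 3 h after carrageenan. Result is percent inhibition of oedema.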

Mus musculus [2] = assay: Analgesic activity in Albino mouse assessed as number of acetic acid-induced writhing at 50 mg/kg, po after 30 min; type: functional
[3] = Acute toxicity in albino mouse assessed as percent mortality after 24 hrs; type: organism-based; details: in vivo, read-out: ALD50
Rattus norvegicus [4] = assay: Antiinflammatory activity against carrageenan-induced hind paw oedema in Charles foster rat assessed as inhibition of paw oedema at 25 mg/kg, po after 1 hr; type: functional; design: scale not given: the % may be the effect or the level left; in short: as §1
Rattus norvegicus [5] = assay: Antiinflammatory activity against carrageenan-induced hind paw oedema in Charles foster rat assessed as inhibition of paw oedema at 100 mg/kg, po after 1 hr; type: functional; design: scale not given: the % may be the effect or the level left; in short: as §1
Mus musculus [6] = assay: Analgesic activity in Albino mouse assessed as number of acetic acid-induced writhing at 25 mg/kg, po after 30 min; type: functional
Mus musculus [7] = assay: Analgesic activity in Albino mouse assessed as number of acetic acid-induced writhing at 100 mg/kg, po after 30 min; type: functional
Rattus norvegicus [8] = species on record: Rattus norvegicus; assay: Ulcerogenic activity in 24 hrs fasted Charles foster rat; type: functional
In short: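 Albino rats fasted 24 h, then given compound. Killed 8 h after dosing. Stomach and small intestine examined for hyperaemia, epithelial shedding, petechial or frank haemorrhage, and erosion or ulceration with or without perforation. Any one of these counted as ulcerogenic. Route reported as i.p. for the UD50.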

| SMILES | Activity (Rattus norvegicus [1]) [%] | Activity (Mus musculus [2]) [%] | LD50 at 24 h [3] [mg/kg] | Activity (Rattus norvegicus [4]) [%] | Activity (Rattus norvegicus [5]) [%] | Activity (Mus musculus [6]) [%] | Activity (Mus musculus [7]) [%] | UD50 (Rattus norvegicus [8]) [mg/kg] |
| --- | --- | --- | --- | --- | --- | --- | --- | --- |
| COc1ccc(C2SCC(=O)N2NCc2nc3ccc(Br)cc3c(=O)n2-c2nc(-c3ccc(Cl)cc3)cs2)cc1 (centres undefined) | 36.11 | 34.27 | > 1000 | – | – | – | – | – |
| O=C1CSC(c2ccc(Cl)cc2)N1NCc1nc2ccc(Br)cc2c(=O)n1-c1nc(-c2ccc(Cl)cc2)cs1 (centres undefined) | 37.06 | 36.26 | > 1000 | – | – | – | – | – |
| O=C1C(Cl)C(c2ccccc2)N1NCc1nc2ccc(Br)cc2c(=O)n1-c1nc(-c2ccc(Cl)cc2)cs1 (centres undefined) | 29.16 | 28.59 | > 1000 | – | – | – | – | – |
| O=C1CSC(c2ccccc2)N1NCc1nc2ccc(Br)cc2c(=O)n1-c1nc(-c2ccc(Cl)cc2)cs1 (centres undefined) | 33.88 | 32.45 | > 1000 | – | – | – | – | – |
| COc1ccccc1/C=N/NCc1nc2ccc(Br)cc2c(=O)n1-c1nc(-c2ccc(Cl)cc2)cs1 | 24.66 | 22.18 | > 1000 | – | – | – | – | – |
| O=C1CSC(c2ccccc2Cl)N1NCc1nc2ccc(Br)cc2c(=O)n1-c1nc(-c2ccc(Cl)cc2)cs1 (centres undefined) | 38.35 | 37.36 | > 1000 | 17.84 | 67.45 | 14.22 | 61.12 | 195.6 |
| COc1ccccc1C1C(Cl)C(=O)N1NCc1nc2ccc(Br)cc2c(=O)n1-c1nc(-c2ccc(Cl)cc2)cs1 (centres undefined) | 32.45 | 31.89 | > 1000 | – | – | – | – | – |
| O=C1C(Cl)C(c2ccccc2Cl)N1NCc1nc2ccc(Br)cc2c(=O)n1-c1nc(-c2ccc(Cl)cc2)cs1 (centres undefined) | 34.21 | 34.11 | > 1000 | – | – | – | – | – |
| CN(C)c1ccc(C2C(Cl)C(=O)N2NCc2nc3ccc(Br)cc3c(=O)n2-c2nc(-c3ccc(Cl)cc3)cs2)cc1 (centres undefined) | 28.55 | 27.35 | > 1000 | – | – | – | – | – |
| Cc1ccc(/C=N/NCc2nc3ccc(Br)cc3c(=O)n2-c2nc(-c3ccc(Cl)cc3)cs2)cc1 | 19.14 | 18.52 | > 1000 | – | – | – | – | – |
| Cc1ccc(C2C(Cl)C(=O)N2NCc2nc3ccc(Br)cc3c(=O)n2-c2nc(-c3ccc(Cl)cc3)cs2)cc1 (centres undefined) | 29.88 | 29.12 | > 1000 | – | – | – | – | – |
| CCCCC1C(=O)N(c2ccccc2)N(c2ccccc2)C1=O [PHENYLBUTAZONE] | 38.9 | 36.5 | – | 18.46 | 66.58 | 16.3 | 60.23 | 66.6 |
| O=C1C(Cl)C(c2ccc(Cl)cc2)N1NCc1nc2ccc(Br)cc2c(=O)n1-c1nc(-c2ccc(Cl)cc2)cs1 (centres undefined) | 33.07 | 32.62 | > 1000 | – | – | – | – | – |
| O=C1CSC(c2ccc(O)cc2)N1NCc1nc2ccc(Br)cc2c(=O)n1-c1nc(-c2ccc(Cl)cc2)cs1 (centres undefined) | 35.13 | 33 | > 1000 | – | – | – | – | – |
| CN(C)c1ccc(/C=N/NCc2nc3ccc(Br)cc3c(=O)n2-c2nc(-c3ccc(Cl)cc3)cs2)cc1 | 17.88 | 16.84 | > 1000 | – | – | – | – | – |
| O=c1c2cc(Br)ccc2nc(CN/N=C/c2ccc(O)cc2)n1-c1nc(-c2ccc(Cl)cc2)cs1 | 20.23 | 18.96 | > 1000 | – | – | – | – | – |
| O=c1c2cc(Br)ccc2nc(CN/N=C/c2ccccc2Cl)n1-c1nc(-c2ccc(Cl)cc2)cs1 | 26.44 | 24.68 | > 1000 | – | – | – | – | – |
| Cc1ccc(C2SCC(=O)N2NCc2nc3ccc(Br)cc3c(=O)n2-c2nc(-c3ccc(Cl)cc3)cs2)cc1 (centres undefined) | 34.25 | 32.87 | > 1000 | – | – | – | – | – |
| O=c1c2cc(Br)ccc2nc(CN/N=C/c2ccccc2)n1-c1nc(-c2ccc(Cl)cc2)cs1 | 18.75 | 17.12 | > 1000 | – | – | – | – | – |
| O=c1c2cc(Br)ccc2nc(CN/N=C/c2ccc(Cl)cc2)n1-c1nc(-c2ccc(Cl)cc2)cs1 | 25.12 | 23.42 | > 1000 | – | – | – | – | – |
| COc1ccccc1C1SCC(=O)N1NCc1nc2ccc(Br)cc2c(=O)n1-c1nc(-c2ccc(Cl)cc2)cs1 (centres undefined) | 36.98 | 35.43 | > 1000 | – | – | – | – | – |
| CN(C)c1ccc(C2SCC(=O)N2NCc2nc3ccc(Br)cc3c(=O)n2-c2nc(-c3ccc(Cl)cc3)cs2)cc1 (centres undefined) | 32.89 | 28.76 | > 1000 | – | – | – | – | – |
| COc1ccc(/C=N/NCc2nc3ccc(Br)cc3c(=O)n2-c2nc(-c3ccc(Cl)cc3)cs2)cc1 | 23.29 | 21.69 | > 1000 | – | – | – | – | – |
| O=C1C(Cl)C(c2ccc(O)cc2)N1NCc1nc2ccc(Br)cc2c(=O)n1-c1nc(-c2ccc(Cl)cc2)cs1 (centres undefined) | 30.65 | 29.92 | > 1000 | – | – | – | – | – |
| COc1ccc(C2C(Cl)C(=O)N2NCc2nc3ccc(Br)cc3c(=O)n2-c2nc(-c3ccc(Cl)cc3)cs2)cc1 (centres undefined) | 31.67 | 30.67 | > 1000 | – | – | – | – | – |

From ChEMBL document CHEMBL1139170, “Synthesis of 3-[4'-(p-chlorophenyl)-thiazol-2'-yl]-2-[(substituted azetidinone/thiazolidinone)-aminomethyl]-6-bromoquinazolin-4-ones as anti-inflammatory agent” (Bioorg Med Chem, 2007)
